Reference: ChEMBL document CHEMBL2177069, “Novel peptidomimetic compounds containing redox active chalcogens and quinones as potential anticancer agents” (Eur J Med Chem, 2012)

What was measured:
[1] = tested on: DU-145; assay: Cytotoxicity against human DU145 cells; format: functional
[2] = tested on: Saccharomyces cerevisiae; assay: Growth inhibition of UFD2-deficient Saccharomyces cerevisiae YDL190C mutant at 20 ug/disc after 24 to 48 hrs by agar diffusion assay; format: functional; conditions: read-out: DIZ
Method in brief: (§1)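 S. cerevisiae deletion mutants or wild type grown on YPD, seeded into liquid agar medium at an optical density of 0.1. 6 mm paper discs soaked with methanolic compound solution were placed on the plates and incubated at 30 °C. Growth was checked after 1 and 2 days, and the inhibition zone diameter was recorded in mm.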

[3] = tested on: Saccharomyces cerevisiae; assay: Growth inhibition of COX17-deficient Saccharomyces cerevisiae YLL009C mutant at 20 ug/disc after 24 to 48 hrs by agar diffusion assay; format: functional; conditions: read-out: DIZ; method in brief: as §1
[4] = tested on: Saccharomyces cerevisiae; assay: Growth inhibition of RCK1-deficient Saccharomyces cerevisiae YGL158W mutant at 20 ug/disc after 24 to 48 hrs by agar diffusion assay; format: functional; conditions: read-out: DIZ; method in brief: as §1
[5] = tested on: Saccharomyces cerevisiae; assay: Growth inhibition of POS5-deficient Saccharomyces cerevisiae YPL188W mutant at 20 ug/disc after 24 to 48 hrs by agar diffusion assay; format: functional; conditions: read-out: DIZ; method in brief: as §1
[6] = tested on: Saccharomyces cerevisiae; assay: Growth inhibition of WSC4-deficient Saccharomyces cerevisiae YHL028W mutant at 20 ug/disc 24 to 48 hrs by agar diffusion assay; format: functional; conditions: read-out: DIZ; method in brief: as §1
[7] = tested on: Saccharomyces cerevisiae; assay: Growth inhibition of PST2-deficient Saccharomyces cerevisiae YDR032C mutant at 20 ug/disc 24 to 48 hrs by agar diffusion assay; format: functional; conditions: read-out: DIZ; method in brief: as §1
[8] = tested on: Saccharomyces cerevisiae; assay: Growth inhibition of SOD2-deficient Saccharomyces cerevisiae YHR008C mutant at 20 ug/disc 24 to 48 hrs by agar diffusion assay; format: functional; conditions: read-out: DIZ; method in brief: as §1
[9] = tested on: Saccharomyces cerevisiae; assay: Growth inhibition of wild type Saccharomyces cerevisiae BY4741 at 20 ug/disc after 24 to 48 hrs by agar diffusion assay; format: functional; conditions: read-out: DIZ; method in brief: as §1
[10] = Cytotoxicity against human PHF cells after 24 hrs by MTT assay; format: cell-based
Method in brief: (§2)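 MTT assay. Cells were seeded at 50,000 cells/mL in medium with 10% fetal calf serum and grown for two days at 37 °C, 10% CO2. Serial dilutions of compound were then added for 24 h. MTT was added (final 0.5 mg/mL) for 2 h, and the formazan was pelleted, washed, dissolved in isopropanol with 0.4% HCl and read at 590 nm. IC50 is the concentration giving 50% of untreated-control absorbance, taken from dose-response curves; mean of two parallel experiments.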

[11] = tested on: HUVEC; assay: Cytotoxicity against human HUVEC cells after 24 hrs by MTT assay; format: cell-based; method in brief: as §2
[12] = tested on: A-431; assay: Cytotoxicity against human A431 cells after 24 hrs by MTT assay; format: functional, cell-based; conditions: A-431, 24 h; method in brief: as §2
[13] = tested on: Hs-578T; assay: Cytotoxicity against human Hs578T cells; format: functional
[14] = tested on: MCF7; assay: Cytotoxicity against human MCF7 cells; format: functional
[15] = tested on: UO-31; assay: Cytotoxicity against human UO31 cells; format: functional
[16] = tested on: PC-3; assay: Cytotoxicity against human PC3 cells; format: functional
[17] = tested on: SN12C; assay: Cytotoxicity against human SN12C cells; format: functional
[18] = tested on: NCI/ADR-RES; assay: Cytotoxicity against human NCI/ADR-RES cells; format: functional
[19] = tested on: OVCAR-5; assay: Cytotoxicity against human OVCAR5 cells; format: functional
[20] = tested on: IGROV-1; assay: Cytotoxicity against human IGROV1 cells; format: functional
[21] = tested on: UACC-62; assay: Cytotoxicity against human UACC62 cells; format: functional
[22] = tested on: SK-MEL-5; assay: Cytotoxicity against human SK-MEL-5 cells; format: functional
[23] = tested on: SK-MEL-28; assay: Cytotoxicity against human SK-MEL-28 cells; format: functional
[24] = tested on: SK-MEL-2; assay: Cytotoxicity against human SK-MEL-2 cells; format: functional
[25] = tested on: MDA-MB-435; assay: Cytotoxicity against human MDA-MB-435 cells; format: functional
[26] = tested on: Malme-3M; assay: Cytotoxicity against human MALME-3M cells; format: functional
[27] = tested on: M14; assay: Cytotoxicity against human M14 cells; format: functional
[28] = tested on: SNB-75; assay: Cytotoxicity against human SNB75 cells; format: functional
[29] = tested on: SNB-19; assay: Cytotoxicity against human SNB19 cells; format: functional
[30] = tested on: SF-295; assay: Cytotoxicity against human SF295 cells; format: functional
[31] = tested on: SW-620; assay: Cytotoxicity against human SW620 cells; format: functional
[32] = tested on: KM12; assay: Cytotoxicity against human KM12 cells; format: functional
[33] = tested on: HCT-15; assay: Cytotoxicity against human HCT15 cells; format: functional
[34] = tested on: NCI-H522; assay: Cytotoxicity against human NCI-H522 cells; format: functional
[35] = tested on: NCI-H460; assay: Cytotoxicity against human NCI-H460 cells; format: functional
[36] = tested on: NCI-H226; assay: Cytotoxicity against human NCI-H226 cells; format: functional
[37] = tested on: A549; assay: Cytotoxicity against human A549 cells; format: functional
[38] = tested on: HOP-62; assay: Cytotoxicity against human HOP62 cells; format: functional
[39] = tested on: MOLT-4; assay: Cytotoxicity against human MOLT4 cells; format: functional
[40] = read-out: pLC50 (the source's name) (converted)

CC1=C([Se]CC(OC(=O)[C@@H](CSSC(C)(C)C)NC(=O)C(C)(C)C)C(=O)NCCCCCC(=O)OCc2ccccc2)C(=O)c2ccccc2C1=O (stereo not given in full)
GI50 [1]: 2.14 µM
LC50 [1]: 9.55 µM
TGI ([1]; read-out: pTGI (converted)): 4.47 µM
zone of inhibition at 20 µg/disc [2]: 0 mm
zone of inhibition at 20 µg/disc [3]: 0 mm
zone of inhibition at 20 µg/disc [4]: 0 mm
zone of inhibition at 20 µg/disc [5]: 0 mm
zone of inhibition at 20 µg/disc [6]: 14 mm
zone of inhibition at 20 µg/disc [7]: 11 mm
zone of inhibition at 20 µg/disc [8]: 0 mm
zone of inhibition at 20 µg/disc [9]: 0 mm
IC50 [10]: 4 µM
IC50 [11]: 10 µM
IC50 [12]: 4 µM
GI50 [13]: 2.19 µM
LC50 [13]: > 100 µM
TGI ([13]; read-out: pTGI (converted)): 5.5 µM
GI50 [14]: 3.02 µM
LC50 [14]: 50.1 µM
TGI ([14]; read-out: pTGI (converted)): 9.77 µM
GI50 [15]: 1.48 µM
LC50 [15]: 6.76 µM
TGI ([15]; read-out: pTGI (converted)): 3.16 µM
GI50 [16]: 1.51 µM
LC50 [16]: 8.71 µM
TGI ([16]; read-out: pTGI (converted)): 3.63 µM
GI50 [17]: 2 µM
LC50 [17]: 7.59 µM
TGI ([17]; read-out: pTGI (converted)): 3.89 µM
GI50 [18]: 3.39 µM
CC50 [18, 40]: > 100 µM
TGI ([18]; read-out: pTGI (converted)): 11.5 µM
GI50 [19]: 2.57 µM
LC50 [19]: 17.4 µM
TGI ([19]; read-out: pTGI (converted)): 5.5 µM
GI50 [20]: 1.91 µM
LC50 (concentration killing 50% of cells) [20]: 7.08 µM
TGI ([20]; read-out: pTGI (converted)): 3.63 µM
GI50 [21]: 1.95 µM
LC50 [21]: 8.13 µM
TGI ([21]; read-out: pTGI (converted)): 3.98 µM
GI50 [22]: 1.91 µM
LC50 [22]: 5.89 µM
TGI ([22]; read-out: pTGI (converted)): 3.31 µM
GI50 [23]: 1.91 µM
LC50 [23]: 6.46 µM
TGI ([23]; read-out: pTGI (converted)): 3.55 µM
GI50 [24]: 2.24 µM
LC50 [24]: 39.8 µM
TGI ([24]; read-out: pTGI (converted)): 5.01 µM
GI50 [25]: 2.29 µM
LC50 [25]: 25.1 µM
TGI ([25]; read-out: pTGI (converted)): 5.5 µM
GI50 [26]: 2.51 µM
LC50 [26]: 13.5 µM
TGI ([26]; read-out: pTGI (converted)): 5.13 µM
GI50 [27]: 2.04 µM
LC50 [27]: 7.94 µM
TGI ([27]; read-out: pTGI (converted)): 4.07 µM
GI50 [28]: 1.38 µM
LC50 [28]: 5.13 µM
TGI ([28]; read-out: pTGI (converted)): 2.69 µM
GI50 [29]: 1.1 µM
LC50 [29]: 6.03 µM
TGI ([29]; read-out: pTGI (converted)): 2.57 µM
GI50 [30]: 0.316 µM
LC50 [30]: > 100 µM
TGI ([30]; read-out: pTGI (converted)): 1.95 µM
GI50 [31]: 2.29 µM
LC50 [31]: 15.8 µM
TGI ([31]; read-out: pTGI (converted)): 5.25 µM
GI50 [32]: 1.78 µM
LC50 [32]: 6.76 µM
TGI ([32]; read-out: pTGI (converted)): 3.47 µM
GI50 [33]: 3.24 µM
LC50 [33]: 66.1 µM
TGI ([33]; read-out: pTGI (converted)): 12.9 µM
GI50 [34]: 1.7 µM
LC50 [34]: 6.17 µM
TGI ([34]; read-out: pTGI (converted)): 3.24 µM
GI50 [35]: 0.631 µM
LC50 [35]: 9.55 µM
TGI ([35]; read-out: pTGI (converted)): 2.51 µM
GI50 [36]: 2.34 µM
CC50 [36, 40]: 9.12 µM
TGI ([36]; read-out: pTGI (converted)): 4.68 µM
GI50 [37]: 2.09 µM
LC50 [37]: > 100 µM
TGI ([37]; read-out: pTGI (converted)): 5.37 µM
GI50 [38]: 1.02 µM
LC50 [38]: 9.12 µM
TGI ([38]; read-out: pTGI (converted)): 3.02 µM
GI50 [39]: 3.24 µM
LC50 [39]: > 100 µM
TGI ([39]; read-out: pTGI (converted)): 9.55 µM
